From ChEMBL document CHEMBL1130032, “Preparation and anti-HIV activity of N-3-substituted thymidine nucleoside analogs” (J Med Chem, 1997)

What was measured:
[1] = test system: CEM-c113; experiment: Concentration required to reduce by 50% the viability of noninfected treated CEM-CL13 cells; type: functional; settings: Homo sapiens
Outline: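 CEM-c113 cells, 1×10^4 per well, exposed to 10-fold dilutions of compound without virus; 7 days at 37 °C, 5% CO2; MTT viability read-out; CC50 = concentration reducing viability by 50% relative to uninfected untreated controls; triplicate wells, mean of at least two experiments.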

[2] = test system: Human immunodeficiency virus 1; experiment: Inhibition of HIV-1 LA1 cytopathic effects on CEM-CL13 cells in vitro.; type: functional, organism-based; settings: Human immunodeficiency virus 1, CEM-CL13
Outline: (§1)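 CEM-c113 cells (1×10^4/well) preincubated 1 h with 10-fold compound dilutions, then infected with HIV-1 LAI; cultured 7 days at 37 °C, 5% CO2; cytopathic effect scored by MTT viability versus infected untreated cells; EC50 = 50% reduction of CPE; triplicate, mean of ≥2 experiments.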

[3] = Ratio of CC50 in CEM-CL13 cells to EC50 in HIV-1 LA1 infected CEM-CL13 cells.; type: functional
Outline: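 Selectivity index computed as CC50 (MTT viability of uninfected treated CEM-c113 cells) divided by EC50 (MTT protection of HIV-1 LAI-infected CEM-c113 cells), both from 7-day cultures at 37 °C exposed to 10-fold compound dilutions.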

[4] = test system: CEM-c113; experiment: Concentration that reduces by 50% the HIV induced cytopathic effect on CEM-CL13 cells by MTT viability assay; NA = Not active; type: functional, cell-based, Homo sapiens; outline: as §1

Structure (SMILES) | CC50 [1] | EC50 [2] | Ratio [3] | EC50 [4]
Cc1cn(C2CC(n3c(=O)c(C)cn(C4CC(N=[N+]=[N-])C(CO)O4)c3=O)C(CO)O2)c(=O)[nH]c1=O (stereo not given) | 66 µM | 2.2 µM | 30 | 
COCCOCn1c(=O)c(C)cn(C2CC(N=[N+]=[N-])C(CO)O2)c1=O (stereo not given) | 281 µM | 5.6 µM | 50 | 
Cc1cn(C2CC(N=[N+]=[N-])C(CO)O2)c(=O)n(CCn2c(=O)c(C)cn(C3CC(N=[N+]=[N-])C(CO)O3)c2=O)c1=O (stereo not given) | 36 µM | 0.7 µM | 51 | 
Cc1cn(C2CC(N=[N+]=[N-])C(CO)O2)c(=O)n(CCN2C(=O)c3ccccc3C2=O)c1=O (stereo not given) | 227 µM | 110 µM | 2 | 
COc1nc(=O)n(CCn2c(=O)c(C)cn(C3CC(N=[N+]=[N-])C(CO)O3)c2=O)cc1C (stereo not given) | 29 µM |  |  | Not Active
Cc1cn(C2CC(N=[N+]=[N-])C(CO)O2)c(=O)n(CCO)c1=O (stereo not given) | 161 µM | 0.3 µM | 537 | 
C=CCn1c(=O)c(C)cn(C2CC(N=[N+]=[N-])C(CO)O2)c1=O (stereo not given) | 350 µM | 32 µM | 11 | 
Cc1cn(C2CC(N=[N+]=[N-])C(CO)O2)c(=O)n(CC2CO2)c1=O (stereo not given) | > 62 µM | 6.8 µM | 9 | 
Cc1cn(C2CC(N=[N+]=[N-])C(CO)O2)c(=O)n(N)c1=O (stereo not given) | 450 µM | 0.045 µM | 10000 | 
Cc1cn(C2CC(N=[N+]=[N-])C(CO)O2)c(=O)n(CCCO)c1=O (stereo not given) | 154 µM | 0.15 µM | 1027 | 
Cc1cn(C2CC(N=[N+]=[N-])C(CO)O2)c(=O)n(C)c1=O (stereo not given) | 355 µM | 0.94 µM | 380 | 
Cc1cn(C2CC(N=[N+]=[N-])C(CO)O2)c(=O)n(CC2COC(C)(C)O2)c1=O (stereo not given) | > 131 µM | 1.3 µM | 100 | 
Cc1cn(C2CC(N=[N+]=[N-])C(CO)O2)c(=O)n(CC2CC(CO)=NO2)c1=O (stereo not given) | 26 µM | 0.5 µM | 52 | 
CCOC(=O)Cn1c(=O)c(C)cn(C2CC(N=[N+]=[N-])C(CO)O2)c1=O (stereo not given) | 283 µM | 1.47 µM | 193 | 
Cc1cn(CCn2c(=O)c(C)cn(C3CC(N=[N+]=[N-])C(CO)O3)c2=O)c(=O)[nH]c1=O (stereo not given) | > 29 µM | 0.48 µM | 60 | 
Cc1cn(C2CC(N=[N+]=[N-])C(CO)O2)c(=O)n(CCBr)c1=O (stereo not given) | 53 µM | 2.67 µM | 20 | 
CCOC(Cn1c(=O)c(C)cn(C2CC(N=[N+]=[N-])C(CO)O2)c1=O)OCC (stereo not given) | 130 µM | 5 µM | 26 | 
CCOP(=O)(Cn1c(=O)c(C)cn(C2CC(N=[N+]=[N-])C(CO)O2)c1=O)OCC (stereo not given) | 240 µM | 0.071 µM | 3380 | 
Cc1cn(C2CC(N=[N+]=[N-])C(CO)O2)c(=O)n(Cc2ccoc2)c1=O (stereo not given) | > 288 µM | 143 µM | 2 | 
CCCCCn1c(=O)c(C)cn(C2CC(N=[N+]=[N-])C(CO)O2)c1=O (stereo not given) | > 60 µM | 0.89 µM | >67 | 
Cc1cn(C2CC(N=[N+]=[N-])C(CO)O2)c(=O)n(Cc2ccccc2)c1=O (stereo not given) | 28 µM |  |  | Not Active
Cc1cn(C2CC(N=[N+]=[N-])C(CO)O2)c(=O)n(CCCCCCO)c1=O (stereo not given) | 64 µM | 0.082 µM | 780 | 
Cc1cn(C2CC(N=[N+]=[N-])C(CO)O2)c(=O)n(CCN=[N+]=[N-])c1=O (stereo not given) | 60 µM | 0.26 µM | 230 | 
Cc1cn([C@H]2C[C@H](N=[N+]=[N-])[C@@H](CO)O2)c(=O)[nH]c1=O [ZIDOVUDINE] | > 5 µM | 0.003 µM | 1667 | 
